What was measured:
[1] = species on record: Bos taurus; assay: Kinetic parameter in calf intestine adenosine deaminase.; format: ADME; details: cattle, in vitro
[2] = tested on: HEp-2; assay: Cytotoxicity against H.Ep cells; format: functional, cell-based; details: Homo sapiens
Procedure, shortened: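 H.Ep.-2 human cell culture cytotoxicity screen. Value is the drug concentration that inhibits cell growth to 50% of untreated controls.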

[3] = tested on: P388; assay: Percent increase in life span of P388 leukemia cells (10e6) infected(ip) mice at dose of 50 (400) mg/kg, ip: qd 1-5 schedule.; format: functional, Mus musculus
[4] = tested on: P388; assay: Percent increase in life span of P388 leukemia cells (10e6) infected(ip) mice at dose of 400 (400) mg/kg, ip: day 1 only; format: functional, Mus musculus
[5] = tested on: P388; assay: Percent increase in life span of P388 leukemia cells (10e6) infected(ip) mice at dose of 6(50) mg/kg, ip: qd 1-9 schedule.; format: functional, Mus musculus
[6] = tested on: HEp-2; assay: Cytotoxicity against H.Ep cells in the presence of 0.1 ug/mL pentostatin.; format: functional, cell-based; details: Homo sapiens
Procedure, shortened: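 H.Ep.-2 cell culture cytotoxicity screen with pentostatin at 0.1 µg/mL in the medium. Value is the drug concentration that inhibits cell growth to 50% of controls.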

[7] = tested on: P388; assay: Percent increase in life span of P388 leukemia cells (10e6) infected(ip) mice at dose of 50 (200) mg/kg, ip: qd 1-5 schedule.

COc1ncnc2c1nnn2[C@@H]1O[C@H](CO)[C@@H](O)[C@H]1O
Vmax [1]: 27 µM/min/mg

CCOc1nc(N)c2nnn(C3O[C@H](CO)[C@@H](O)[C@H]3O)c2n1 (some centres undefined)
IC50 [2]: > 75 µM

Nc1nc(O)nc2nn(C3O[C@H](CO)[C@@H](O)[C@H]3O)nc12 (some centres undefined)
IC50 [2]: > 75 µM

Nc1ncnc2c1nnn2[C@@H]1O[C@H](CO)[C@@H](O)[C@@H]1O
Vmax [1]: 75 µM/min/mg

Nc1ncnc2c1ncn2[C@@H]1O[C@H](CO)[C@@H](O)[C@H]1O [ADENOSINE]
Vmax [1]: 435 µM/min/mg

CS(=O)(=O)c1nc(N)c2nn(C3O[C@H](CO)[C@@H](O)[C@H]3O)nc2n1 (some centres undefined)
IC50 [2]: 22 µM

Nc1nc(F)nc2nn(C3O[C@H](CO)[C@@H](O)[C@H]3O)nc12 (some centres undefined)
IC50 [2]: > 75 µM

CS(=O)(=O)c1nc(N)c2nnn(C3O[C@H](CO)[C@@H](O)[C@H]3O)c2n1 (some centres undefined)
ILS [3]: 38%
IC50 [2]: 14 µM

Nc1nc(O)c2[nH]nnc2n1 [8-AZAGUANINE]
IC50 [2]: 2 µM

Nc1nc(N)c2nn(C3O[C@H](CO)[C@@H](O)[C@H]3O)nc2n1 (some centres undefined)
ILS [4]: 0%
IC50 [2]: > 75 µM

CSc1nc(N)c2nn(C3O[C@H](CO)[C@@H](O)[C@H]3O)nc2n1 (some centres undefined)
IC50 [2]: 25 µM

Nc1nc(F)nc2c1ncn2[C@@H]1O[C@H](CO)[C@@H](O)[C@H]1O
Vmax [1]: 0.78 µM/min/mg

Nc1nc(N)c2ncn([C@@H]3O[C@H](CO)[C@@H](O)[C@H]3O)c2n1
Vmax [1]: 119 µM/min/mg

Nc1nc(N)c2nnn([C@@H]3O[C@H](CO)[C@@H](O)[C@H]3O)c2n1
ILS [5]: 25%
Vmax [1]: 23 µM/min/mg
IC50 [6]: > 20 µM
IC50 [2]: 0.7 µM

Nc1nc(F)nc2c1nnn2C1O[C@H](CO)[C@@H](O)[C@H]1O (some centres undefined)
ILS [7]: 21%
Vmax [1]: 5 µM/min/mg
IC50 [6]: 2 µM
IC50 [2]: 2 µM

Nc1nc(F)nc2c1nnn2[C@H]1C[C@H](O)[C@@H](CO)O1
IC50 [2]: 70 µM

COc1ncnc2c1ncn2[C@@H]1O[C@H](CO)[C@@H](O)[C@@H]1O
Vmax [1]: 2 µM/min/mg

Nc1ncnc2c1nnn2[C@H]1C[C@H](O)[C@@H](CO)O1
Vmax [1]: 2000 µM/min/mg
IC50 [6]: > 25 µM
IC50 [2]: 10 µM

CSc1nc(N)c2nnn(C3O[C@H](CO)[C@@H](O)[C@H]3O)c2n1 (some centres undefined)
IC50 [2]: > 130 µM

Nc1ncnc2c1ncn2[C@@H]1O[C@H](CO)[C@@H](O)[C@@H]1O [VIDARABINE]
Vmax [1]: 94 µM/min/mg

Nc1ncnc2c1nnn2[C@@H]1O[C@H](CO)[C@@H](O)[C@H]1O
Vmax [1]: 1500 µM/min/mg
IC50 [6]: < 0.02 µM
IC50 [2]: 0.7 µM

Nc1nc(O)c2nnn(C3O[C@H](CO)[C@@H](O)[C@H]3O)c2n1 (some centres undefined)
IC50 [2]: 2 µM
